{"source": "paper PMC11352836", "about": "(Science Advances, 2024)", "key": {"[1]": {"molecular_target": "T1, ENL (Homo sapiens, UniProt Q03111)", "T1 sequence (Q03111 1-559)": "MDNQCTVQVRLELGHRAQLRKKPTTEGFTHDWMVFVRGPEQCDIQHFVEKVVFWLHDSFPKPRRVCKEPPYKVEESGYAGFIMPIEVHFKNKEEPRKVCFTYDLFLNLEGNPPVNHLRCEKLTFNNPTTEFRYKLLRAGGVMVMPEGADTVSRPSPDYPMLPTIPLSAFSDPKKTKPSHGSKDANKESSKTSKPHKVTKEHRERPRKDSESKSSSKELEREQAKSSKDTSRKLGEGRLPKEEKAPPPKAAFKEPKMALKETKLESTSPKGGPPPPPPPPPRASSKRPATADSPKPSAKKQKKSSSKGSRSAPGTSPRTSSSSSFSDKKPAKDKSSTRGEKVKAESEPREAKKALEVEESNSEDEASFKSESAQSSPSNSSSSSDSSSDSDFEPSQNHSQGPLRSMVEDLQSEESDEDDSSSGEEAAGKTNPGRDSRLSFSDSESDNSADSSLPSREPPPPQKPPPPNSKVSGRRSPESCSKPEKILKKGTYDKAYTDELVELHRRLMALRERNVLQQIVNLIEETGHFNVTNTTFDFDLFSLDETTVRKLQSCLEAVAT", "format": "cell-based", "conditions": "MV4;11 cells pretreated 1 hour, then 100 nM MS41 for 2 hours", "method_in_brief": "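MV4;11 cells were pretreated 1 h with graded concentrations of a YEATS-domain ligand, a VHL ligand, proteasome inhibitor MG132, or neddylation inhibitor MLN4924, then given 100 nM test compound for 2 h. Separately, control-sgRNA or VHL-sgRNA MV4;11 cells got graded test compound for 24 h. ENL and VHL were read by immunoblot.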"}, "[2]": {"test_system": "MV4;11 cells", "test": "RNA-seq analysis in MV4", "format": "cell-based, human", "conditions": "MV4;11, 6 and 24 hours"}, "[3]": {"molecular_target": "T1, ENL", "test": "Endogenous ENL degradation by immunoblotting in human leukemia cell lines", "format": "cell-based", "conditions": "MV4;11 cells; 1 nM to 10 μM, 6 and 24 hours", "method_in_brief": "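MV4;11 and Jurkat cells were treated with DMSO or graded test-compound concentrations for 6 or 24 h. Cells were lysed in Tris/250 mM NaCl/0.5% Triton X-100/glycerol buffer with DTT and protease inhibitors. Bradford-equalised lysates were immunoblotted for ENL, with β-actin as loading control.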"}, "[4]": {"test_system": "HEK293 cells", "test": "RT-qPCR of HOXA11 and HOXA13 in HEK293 cells expressing ENL mutants", "format": "cell-based, human", "conditions": "HEK293 stable cells, 100 nM, 72 hours", "method_in_brief": "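HEK293 stable lines expressing ENL mutants were treated with DMSO, 100 nM test compound or 100 nM controls for 72 h. HOXA11 and HOXA13 mRNA was measured by RT-qPCR in three independent experiments, reported as mean ± SEM with Student's t test.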"}, "[5]": {"test_system": "RS4;11 cells", "test": "Cell viability assay", "format": "cell-based, human", "conditions": "RS4;11, 6 days"}, "[6]": {"molecular_target": "T2, ENL YEATS domain (Homo sapiens, UniProt Q03111)", "T2 sequence (Q03111 1-145)": "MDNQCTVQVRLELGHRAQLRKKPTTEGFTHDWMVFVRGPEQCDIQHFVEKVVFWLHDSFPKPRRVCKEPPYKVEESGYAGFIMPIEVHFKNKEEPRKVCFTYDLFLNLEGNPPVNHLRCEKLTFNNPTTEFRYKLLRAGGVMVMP", "test": "AlphaScreen assay, ENL YEATS-H3K9ac interaction", "format": "binding"}, "[7]": {"test_system": "KASUMI1 cells", "test": "Colony formation assay", "format": "cell-based, human", "conditions": "KASUMI1, 100 nM, 10 days"}, "[8]": {"test_system": "MV4;11 cells", "test": "Cell viability assay", "format": "cell-based, human", "conditions": "MV4;11, 6 days"}, "[9]": {"test_system": "MV4;11 cells", "test": "MS-based global quantitative", "format": "cell-based, human", "conditions": "MV4;11, 100 nM, 2 or 6 hours; cutoff P value <0.05 and fold change >1.5", "method_in_brief": "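MV4;11 cells (10^6 per sample, three biological replicates) were exposed to 100 nM test compound or DMSO for 2 or 6 h. Pellets were solubilised in 8 M urea/50 mM Tris pH 8.0, reduced with 5 mM DTT and alkylated with 15 mM iodoacetamide. After fourfold dilution, samples were digested with trypsin (1:100, overnight, RT), desalted on C18 and analysed by nanoLC-MS. Proteins with ≥2 razor+unique peptides were compared by two-sample t test.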"}, "[10]": {"test_system": "SEMK2 cells", "test": "Cell viability assay", "format": "cell-based, human", "conditions": "SEMK2, 6 days"}, "[11]": {"test_system": "MV4;11 cells", "test": "Cell cycle and apoptosis assay", "format": "cell-based, human", "conditions": "MV4;11, 100 nM", "method_in_brief": "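Cells were harvested at set time points. For cell cycle, cells in HBSS/2% FBS were fixed with dropwise ice-cold 70% ethanol and stained with DAPI. For apoptosis, cells were PBS-washed at 1×10^6 cells/ml in binding buffer, stained with FITC-annexin V plus propidium iodide for 15 min at RT, and run on flow cytometry within 1 h.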"}, "[12]": {"test_system": "MV4;11 cells", "test": "RT-qPCR of ENL target genes and ENL in MV4", "format": "cell-based, human", "conditions": "MV4;11, 24 hours"}, "[13]": {"test_system": "ENL", "conditions": "cited from earlier work"}, "[14]": {"test_system": "IKZF1", "conditions": "cited from earlier work"}, "[15]": {"test_system": "xenograft leukemia models", "conditions": "cited from earlier work"}, "[16]": {"conditions": "cited from earlier work"}, "[17]": {"test_system": "MV4;11 cells", "test": "Drug synergy test, MS41 with doxorubicin", "format": "cell-based, human", "conditions": "MV4;11, cotreatment, 6 days", "method_in_brief": "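MV4;11 cells were given DMSO, test compound, doxorubicin, or the combination at graded concentrations for 6 days. Viability was read by CellTiter-Glo luminescence.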"}}, "note": "Peptide text beside a SMILES is read from it. * marks the point of attachment. Cbz = O=C(OCc1ccccc1)*"}
{"molecule": "CC(C)C[C@@H](C=O)NC(=O)[C@H](CC(C)C)NC(=O)[C@H](CC(C)C)NC(=O)OCc1ccccc1", "note": "[MG132] (Cbz-Leu-Leu-Leu-aldehyde)", "values": [{"measurement": "effect of pretreatment on MS41-mediated ENL degradation", "setting": "[1]", "value": "effectively blocked"}]}
{"molecule": "NS(=O)(=O)OC[C@@H]1C[C@@H](n2ccc3c(N[C@H]4CCc5ccccc54)ncnc32)C[C@@H]1O", "note": "[MLN4924]", "values": [{"measurement": "effect of pretreatment on MS41-mediated ENL degradation", "setting": "[1]", "value": "effectively blocked"}]}
{"molecule": "Cc1ncsc1-c1ccc([C@H](C)NC(=O)[C@H]2C[C@H](O)CN2C(=O)[C@@H](NC(=O)CCCCCCCCCNC(=O)c2ccc3c(c2)[C@H](NC(=O)c2cc(-c4ccc(C(=O)N(C)C)c(O)c4)on2)CC3)C(C)(C)C)cc1", "note": "[MS41N]", "values": [{"measurement": "changes in gene expression (RNA-seq)", "setting": "[2]", "value": "did not induce substantial changes in gene expression"}, {"measurement": "endogenous ENL protein degradation (immunoblot)", "setting": "[3]", "value": "did not induce ENL degradation, even at 10 μM"}, {"measurement": "HOXA11 and HOXA13 gene expression induced by ENL mutants", "setting": "[4]", "value": "had no or only minor effects on HOXA11 and HOXA13 gene expression"}, {"measurement": "cell growth suppression", "setting": "[5]", "value": "did not suppress cell growth"}, {"measurement": "IC50", "setting": "[6]", "value": 117, "unit": "nM"}, {"measurement": "clonogenic potential (colony formation)", "setting": "[7]", "value": "but not MS41N or PFI-6"}, {"measurement": "cell growth suppression", "setting": "[8]", "value": "did not suppress cell growth"}, {"measurement": "proteome-wide selectivity (change in protein abundance)", "setting": "[9]", "value": "did not substantially alter the abundance of any proteins"}, {"measurement": "cell growth suppression", "setting": "[10]", "value": "did not suppress cell growth"}, {"measurement": "apoptosis", "setting": "[11]", "value": "had no such effects"}, {"measurement": "cell cycle profile", "setting": "[11]", "value": "had no such effects"}, {"measurement": "mRNA levels of ENL (RT-qPCR)", "setting": "[12]", "value": "did not affect mRNA levels of ENL"}]}
{"molecule": "O=C(COc1cccc2c1C(=O)N(C1CCC(=O)NC1=O)C2=O)NCCOCCOCCNS(=O)(=O)Nc1cccc(-c2cn3cc(C(=O)NC4CCC4)ccc3n2)c1", "note": "(centres unmarked) [SR-1114]", "values": [{"measurement": "ENL depletion", "setting": "[13]", "value": "able to induce ENL depletion"}, {"measurement": "IKZF1 degradation (off-target)", "setting": "[14]", "value": "concurrent degradation of IKZF1"}]}
{"molecule": "C[C@H]1CCCN1Cc1cc2cnc(NC(=O)c3ccc4c(cnn4C)c3)cc2[nH]1", "note": "[TDI-11055]", "values": [{"measurement": "in vivo efficacy", "setting": "[15]", "value": "in vivo efficacy in xenograft leukemia models"}]}
{"molecule": "Cc1ncsc1-c1ccc(CNC(=O)[C@@H]2C[C@@H](O)CN2C(=O)[C@@H](NC(=O)C2(C#N)CC2)C(C)(C)C)cc1", "note": "[VH298]", "values": [{"measurement": "effect of pretreatment on MS41-mediated ENL degradation", "setting": "[1]", "value": "hindered MS41-mediated ENL degradation"}]}
{"molecule": "Cc1ncsc1-c1ccc(CNC(=O)[C@@H]2C[C@@H](O)CN2C(=O)[C@@H](NC(=O)CCOCCNC(=O)c2ccc3c(c2)[C@H](NC(=O)c2cc(-c4ccc(C(=O)N(C)C)c(O)c4)on2)CC3)C(C)(C)C)cc1", "note": "[compound 1]", "values": [{"measurement": "antitumor activity", "setting": "[16]", "value": "exhibiting antitumor activity"}]}
{"molecule": "COc1cccc2c1C(=O)c1c(O)c3c(c(O)c1C2=O)C[C@@](O)(C(=O)CO)C[C@@H]3O[C@H]1C[C@H](N)[C@H](O)[C@H](C)O1", "note": "[doxorubicin]", "values": [{"measurement": "interaction of MS41 and doxorubicin (Bliss independence model)", "setting": "[17]", "value": "strong synergistic effect"}]}
